Laboratory results taken from ChEMBL document CHEMBL1133563, “Development of new hydroxamate matrix metalloproteinase inhibitors derived from functionalized 4-aminoprolines” (J Med Chem, 2000).

Experiments:
Interstitial collagenase = biological target: T1, Interstitial collagenase (Homo sapiens, UniProt P03956); assay: In vitro inhibitory activity against matrix metalloprotease -1 (collagenase-1)
T1 sequence (P03956 whole entry): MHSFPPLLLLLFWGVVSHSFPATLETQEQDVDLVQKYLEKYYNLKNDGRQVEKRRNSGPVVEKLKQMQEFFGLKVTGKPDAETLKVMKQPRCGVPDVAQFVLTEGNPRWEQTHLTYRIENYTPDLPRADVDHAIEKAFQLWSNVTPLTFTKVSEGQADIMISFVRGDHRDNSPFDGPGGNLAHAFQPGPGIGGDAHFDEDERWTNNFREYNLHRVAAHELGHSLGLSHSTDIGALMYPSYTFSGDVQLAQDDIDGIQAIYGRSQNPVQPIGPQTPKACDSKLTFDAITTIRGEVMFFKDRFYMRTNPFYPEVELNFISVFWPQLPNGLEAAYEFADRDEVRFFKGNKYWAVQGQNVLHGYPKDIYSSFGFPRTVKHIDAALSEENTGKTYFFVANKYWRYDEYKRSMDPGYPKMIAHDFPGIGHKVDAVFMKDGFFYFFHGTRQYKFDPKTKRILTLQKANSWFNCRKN

Stromelysin-1 = Stromelysin-1 (Homo sapiens, UniProt P08254); assay: In vitro inhibitory activity against matrix metalloprotease -3 (stromelysin)
Chain of Stromelysin-1 (P08254 whole entry): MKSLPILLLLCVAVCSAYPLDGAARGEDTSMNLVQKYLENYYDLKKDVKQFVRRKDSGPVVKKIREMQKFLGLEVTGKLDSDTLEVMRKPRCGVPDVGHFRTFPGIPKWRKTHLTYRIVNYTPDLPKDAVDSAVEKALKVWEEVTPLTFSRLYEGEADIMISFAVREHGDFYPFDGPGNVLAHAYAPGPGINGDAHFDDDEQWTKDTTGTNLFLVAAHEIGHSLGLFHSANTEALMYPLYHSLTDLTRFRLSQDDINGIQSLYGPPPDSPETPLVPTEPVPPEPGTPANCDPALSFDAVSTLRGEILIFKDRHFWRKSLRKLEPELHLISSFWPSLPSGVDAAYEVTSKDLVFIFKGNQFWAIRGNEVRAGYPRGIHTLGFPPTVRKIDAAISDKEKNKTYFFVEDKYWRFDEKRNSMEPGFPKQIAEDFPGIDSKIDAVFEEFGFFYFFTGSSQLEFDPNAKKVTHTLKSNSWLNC

Matrilysin = biological target: T2, Matrilysin (Homo sapiens, UniProt P09237); assay: In vitro inhibitory activity against matrix metalloprotease-7 (matrilysin, MMP-7)
T2 sequence (P09237 whole entry): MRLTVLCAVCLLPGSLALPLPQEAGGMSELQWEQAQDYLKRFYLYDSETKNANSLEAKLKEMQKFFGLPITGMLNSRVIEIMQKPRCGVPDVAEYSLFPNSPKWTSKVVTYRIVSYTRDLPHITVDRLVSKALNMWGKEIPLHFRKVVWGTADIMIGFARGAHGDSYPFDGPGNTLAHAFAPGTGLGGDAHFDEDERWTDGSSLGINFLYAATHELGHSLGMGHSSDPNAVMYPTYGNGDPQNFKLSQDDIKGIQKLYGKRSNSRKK
Summary of the method: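 Human recombinant truncated enzymes, final MMP-1 8 nM, MMP-3 16 nM, MMP-7 2 nM. Quenched-fluorescence assay with Mca-Pro-Leu-Gly-Leu-Dpa-Ala-Arg-NH₂ (4 µM) in 50 mM Tris pH 7.5, 0.2 M NaCl, 5 mM CaCl₂, 0.02% Brij-35 at 25 °C. Fluorescence (ex 328/em 393 nm) read kinetically for 30 min.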

Collagenase 3 = Collagenase 3 (Homo sapiens, UniProt P45452); assay: In vitro inhibitory activity against human recombinant matrix metalloprotease-13 (collagenase-3)

SMILES	IC50 (Interstitial collagenase) [µM]	IC50 (Stromelysin-1) [µM]	IC50 (Matrilysin) [µM]	IC50 (Collagenase 3) [µM]
O=C(NO)[C@H]1C[C@H](N2CCCC2)CN1S(=O)(=O)c1ccc(Oc2ccc(F)cc2)cc1	0.02	0.004	0.85	< 0.0004
COc1ccc(S(=O)(=O)N2C[C@@H](NCCc3ccccc3)C[C@@H]2C(=O)NO)cc1	0.56	0.057	1.4	
CCCCOc1ccc(S(=O)(=O)N2C[C@@H](N3CCCS3(=O)=O)C[C@@H]2C(=O)NO)cc1	0.23	0.013	0.68	< 0.0004
CCCCCc1ccc(S(=O)(=O)N2C[C@@H](N3CCOCC3)C[C@@H]2C(=O)NO)cc1		0.012	7.4	0.0007
COc1ccc(S(=O)(=O)N2C[C@@H](NC(=O)c3ccc(-c4ccccc4)cc3)C[C@@H]2C(=O)NO)cc1	> 1	0.4		
CCCOc1ccc(S(=O)(=O)N2C[C@@H](NC(=O)[C@H](C)O)C[C@@H]2C(=O)NO)cc1	0.14	0.008	3.5	0.001
CS(=O)(=O)N[C@H]1C[C@H](C(=O)NO)N(S(=O)(=O)c2ccc(Oc3ccncc3)cc2)C1	0.45	0.022	> 10	0.0008
CCCOc1ccc(S(=O)(=O)N2C[C@@H](NC(=O)COC)C[C@@H]2C(=O)NO)cc1	0.5	0.03	> 10	0.003
COc1ccc(S(=O)(=O)N2C[C@@H](N(C)S(C)(=O)=O)C[C@@H]2C(=O)NO)cc1	0.019	0.006	0.52	0.0005
CN1CC(=O)N([C@H]2C[C@H](C(=O)NO)N(S(=O)(=O)c3ccc(Oc4ccncc4)cc3)C2)C1=O	0.6	0.011	7.4	0.0007
O=C(NO)[C@H]1C[C@H](N2CCCCC2)CN1S(=O)(=O)c1ccc(Oc2ccccc2)cc1	0.017	0.008	0.61	< 0.0004
CCOc1ccc(S(=O)(=O)N2C[C@@H](N3C(=O)CN(C)C3=O)C[C@@H]2C(=O)NO)cc1	0.58	0.033	7.5	0.004
CCCOc1ccc(S(=O)(=O)N2C[C@@H](N3C(=O)CN(C)C3=O)C[C@@H]2C(=O)NO)cc1	0.26	0.009	2.6	0.0003
CCCCOc1ccc(S(=O)(=O)N2C[C@@H](NC(=O)[C@H](C)O)C[C@@H]2C(=O)NO)cc1	1.2	0.01	4.2	0.0009
CCCCOc1ccc(S(=O)(=O)N2C[C@@H](N)C[C@@H]2C(=O)NO)cc1	0.38	0.008		
CNC(=O)N[C@H]1C[C@H](C(=O)NO)N(S(=O)(=O)c2ccc(OC)cc2)C1	3.1	0.3		0.027
CCCOc1ccc(S(=O)(=O)N2C[C@@H](N3CCCCC3)C[C@@H]2C(=O)NO)cc1	0.21	0.009	0.62	0.0004
COc1ccc(S(=O)(=O)N2C[C@@H](N3C(=O)CN(C)C3=O)C[C@@H]2C(=O)NO)cc1	0.2	0.008	1.8	0.0005
O=C(NO)[C@H]1C[C@H](N2CCOCC2)CN1S(=O)(=O)c1ccc(Oc2ccccc2)cc1	0.019	0.007	0.71	< 0.0004
O=C(NO)[C@H]1C[C@H](N2CCCC2)CN1S(=O)(=O)c1ccc(Oc2ccccc2)cc1	0.019	0.005	0.79	< 0.0004
CCCCOc1ccc(S(=O)(=O)N2C[C@@H](NS(=O)(=O)c3cn(C)cn3)C[C@@H]2C(=O)NO)cc1	0.7	0.006		
CCCN[C@H]1C[C@H](C(=O)NO)N(S(=O)(=O)c2ccc(OC)cc2)C1		0.087	2.2	0.005
